Assays:
[1] = target: T1, Sphingosine kinase 1 (Homo sapiens, UniProt Q9NYA1); assay: Inhibition of human C-terminal His6-tagged SPHK1 expressed in fall armyworm sf9 cells assessed as reduction in S1P formation using sphingosine as substrate after 1 hr by FITC-based caliper assay
[2] = target: T1, Sphingosine kinase 1; assay: Inhibition of human C-terminal His6-tagged SPHK1 expressed in fall armyworm sf9 cells assessed as reduction in ADP formation using sphingosine as substrate preincubated for 15 mins followed by substrate addition after 1 hr by transcreener-based fluorescence polarization assay
[3] = target: T2, Sphingosine kinase 2 (Homo sapiens, UniProt Q9NRA0); assay: Inhibition of SPHK2 (unknown origin) by FITC-based caliper assay
T2 sequence (Q9NRA0 whole entry): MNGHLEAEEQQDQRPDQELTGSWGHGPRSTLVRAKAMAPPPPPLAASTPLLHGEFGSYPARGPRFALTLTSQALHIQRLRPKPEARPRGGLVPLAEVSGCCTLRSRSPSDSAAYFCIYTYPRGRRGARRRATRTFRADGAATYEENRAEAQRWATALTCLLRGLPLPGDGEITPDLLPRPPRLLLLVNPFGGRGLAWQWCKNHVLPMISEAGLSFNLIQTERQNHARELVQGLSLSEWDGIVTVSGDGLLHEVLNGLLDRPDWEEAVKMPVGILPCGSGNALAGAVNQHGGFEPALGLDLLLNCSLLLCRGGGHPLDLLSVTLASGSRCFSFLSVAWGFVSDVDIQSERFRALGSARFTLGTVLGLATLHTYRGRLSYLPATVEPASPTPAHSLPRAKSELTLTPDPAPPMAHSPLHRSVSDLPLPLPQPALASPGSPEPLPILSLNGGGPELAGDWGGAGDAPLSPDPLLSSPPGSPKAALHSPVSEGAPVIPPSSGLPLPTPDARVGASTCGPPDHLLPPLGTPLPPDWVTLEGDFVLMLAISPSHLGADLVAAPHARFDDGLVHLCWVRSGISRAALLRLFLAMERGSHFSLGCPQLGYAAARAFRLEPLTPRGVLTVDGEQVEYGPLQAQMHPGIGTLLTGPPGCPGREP
How it was run: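 Recombinant SphK2 enzyme assay measuring FITC-S1P formation, with product resolved by microfluidic mobility-shift separation. Dose-response gives IC50. Reported values are the mean of two or more independent assays.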

[4] = target: T1, Sphingosine kinase 1; assay: Inhibition of SPHK1 in human MDA1483 cells using C17-sphingosine as substrate assessed as reduction in C17-S1P formation preincubated for 30 mins with substrate measured after 15 mins by LC-MS analysis; format: cell-based
[5] = target: T1, Sphingosine kinase 1; assay: Inhibition of SPHK1 in human whole-blood using C17-sphingosine as substrate assessed as reduction in C17-S1P production preincubated for 30 mins followed by substrate addition measured after 10 mins by MS analysis
[6] = target: Sphingosine kinase 1 (Homo sapiens, UniProt Q9NYA1, S225A); assay: Binding affinity to human C-terminal His6-tagged SPHK1 S225A mutant expressed in fall armyworm sf9 cells after 1 hr by ITC analysis
[7] = Cytotoxicity in human MDA1483 cells at 50 uM by MTT assay; format: cell-based; details: mda1483, 50 µM
[8] = target: Sphingosine 1-phosphate receptor 3 (Homo sapiens, UniProt Q99500); assay: Binding affinity to S1PR3 (unknown origin)
[9] = target: Sphingosine 1-phosphate receptor 5 (Homo sapiens, UniProt Q9H228); assay: Binding affinity to S1PR5 (unknown origin)
[10] = Solubility of the compound; format: physicochemical

T1 sequence (Q9NYA1 whole entry): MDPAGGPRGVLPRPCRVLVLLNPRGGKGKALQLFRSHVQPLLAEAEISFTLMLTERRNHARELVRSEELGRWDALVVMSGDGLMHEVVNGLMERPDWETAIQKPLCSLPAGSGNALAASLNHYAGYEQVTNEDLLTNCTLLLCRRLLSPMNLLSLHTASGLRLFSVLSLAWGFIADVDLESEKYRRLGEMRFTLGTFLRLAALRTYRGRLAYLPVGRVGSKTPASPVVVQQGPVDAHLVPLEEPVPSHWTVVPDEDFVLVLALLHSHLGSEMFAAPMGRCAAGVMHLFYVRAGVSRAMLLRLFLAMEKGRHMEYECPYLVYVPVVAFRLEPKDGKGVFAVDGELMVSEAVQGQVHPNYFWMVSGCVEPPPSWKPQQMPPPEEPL
Sphingosine kinase 1 (Homo sapiens, UniProt Q9NYA1, S225A), sequence (Q9NYA1 whole entry S225A): as the sequence (Q9NYA1 whole entry) above, with S225A counted along it
Sphingosine 1-phosphate receptor 3, sequence (Q99500 whole entry): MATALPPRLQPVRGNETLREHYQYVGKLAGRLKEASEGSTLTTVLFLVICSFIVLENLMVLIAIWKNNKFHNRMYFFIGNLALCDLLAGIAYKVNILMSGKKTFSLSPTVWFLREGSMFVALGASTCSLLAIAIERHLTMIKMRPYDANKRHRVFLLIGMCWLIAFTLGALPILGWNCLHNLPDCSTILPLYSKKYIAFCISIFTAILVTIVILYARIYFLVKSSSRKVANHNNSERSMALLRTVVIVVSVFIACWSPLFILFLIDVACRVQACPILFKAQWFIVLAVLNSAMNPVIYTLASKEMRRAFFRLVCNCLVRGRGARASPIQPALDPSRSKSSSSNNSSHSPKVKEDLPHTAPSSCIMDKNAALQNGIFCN
Sphingosine 1-phosphate receptor 5, sequence (Q9H228 whole entry): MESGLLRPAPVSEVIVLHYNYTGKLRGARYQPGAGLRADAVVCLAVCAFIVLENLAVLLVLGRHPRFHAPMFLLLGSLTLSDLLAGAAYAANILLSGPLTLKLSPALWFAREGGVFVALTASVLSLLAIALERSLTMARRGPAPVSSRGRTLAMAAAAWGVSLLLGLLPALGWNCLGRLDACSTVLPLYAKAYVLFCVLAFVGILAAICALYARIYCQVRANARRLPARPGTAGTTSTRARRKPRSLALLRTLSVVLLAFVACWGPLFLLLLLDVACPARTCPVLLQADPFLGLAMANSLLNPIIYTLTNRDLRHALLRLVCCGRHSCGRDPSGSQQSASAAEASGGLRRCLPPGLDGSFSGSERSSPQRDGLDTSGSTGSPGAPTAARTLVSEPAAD

Row | SMILES | IC50 [1] | IC50 [2] | IC50 [3] | IC50 [4] | IC50 [5] | Kd [6] | IC50 [8] | IC50 [9] | solubility [10] | Activity [7]
1 | Cc1cc(CS(=O)(=O)c2ccccc2)cc(OCc2ccc(CN3C[C@@H](O)[C@H](O)C3)cc2)c1 | 2 nM | 2 nM | 465 nM | 0.17 nM | 6.4 nM | – | – | – | – | –
2 | O=C(Nc1cccc(OCc2ccc(CN3CCC[C@@H]3CO)cc2)c1)c1ccccc1 | 9820 nM | 3670 nM | 145 nM | 1200 nM | > 8800 nM | – | – | – | – | –
3 | Cc1nc2ccc(-c3ccc(CN4CCC[C@H]4CO)cc3)cc2n1C[C@@H]1CCCO1 | > 100000 nM | > 100000 nM | > 100000 nM | > 100000 nM | – | – | – | – | – | –
4 | OC[C@H]1CCCN1Cc1ccc(COc2cccc(C3CCCCC3)c2)cc1 | < 1.7 nM | 0.7 nM | < 1.7 nM | 0.03 nM | 1.5 nM | – | – | – | – | –
5 | Cc1nc2ccc(-c3ccc(CN4CCC[C@@H]4CO)cc3)cc2n1CC(C)C | – | 290 nM | – | 440 nM | – | – | – | – | – | –
6 | O=S(=O)(Cc1cccc(OCc2ccc(CN3CCC[C@@H]3CO)cc2)c1)C1CC1 | 40.4 nM | 10 nM | 164 nM | 1.7 nM | 1470 nM | – | – | – | – | –
7 | Cc1cc(CS(=O)(=O)c2ccccc2)cc(OCc2ccc(CN3CC[C@@H](O)C3)cc2)c1 | – | 28 nM | – | 30 nM | – | – | – | – | – | –
8 | Cc1nc2ccc(-c3ccc(CN4CCC[C@@H]4CO)cc3)cc2n1C[C@H]1CCCO1 | 870 nM | 190 nM | 46000 nM | 81 nM | – | 2900 nM | – | – | – | –
9 | Cc1nc2ccc(-c3ccc(CN4CCC[C@H]4CO)cc3)cc2n1C[C@H]1CCCO1 | > 100000 nM | 31000 nM | > 100000 nM | 9800 nM | – | – | – | – | – | –
10 | O=S(=O)(Cc1cccc(OCc2ccc(CN3CCC[C@@H]3CO)cc2)c1)c1ccccc1 | 2.4 nM | 2 nM | 164 nM | 0.3 nM | 35 nM | – | – | – | – | –
11 | Cc1nc2ccc(-c3ccc(CN4CCCC4)cc3)cc2n1C[C@H]1CCCO1 | – | > 100000 nM | – | – | – | – | – | – | – | –
12 | Cc1nc(-c2cccc(OCc3ccc(CN4CCC[C@@H]4CO)cc3)c2)no1 | 25 nM | 4.5 nM | 2.4 nM | 1.7 nM | 173 nM | – | – | – | – | –
13 | Cc1nc2ccc(-c3ccc(CN4CCC[C@@H]4CO)cc3)cc2n1CC1CCCC1 | – | 11 nM | – | 10 nM | – | – | – | – | – | –

Continued, in another order:

Row | IC50 [1] | IC50 [2] | IC50 [3] | IC50 [4] | IC50 [5] | Kd [6] | IC50 [8] | IC50 [9] | solubility [10] | SMILES | Activity [7]
14 | 3.9 nM | 3.9 nM | 7230 nM | 1 nM | 38 nM | – | – | – | – | Cc1cc(CS(=O)(=O)c2ccccc2)cc(OCc2ccc(CN3C[C@@H](O)[C@@H](O)C3)cc2)c1 | –
15 | 12700 nM | 4600 nM | > 100000 nM | 2100 nM | – | 12000 nM | – | – | – | Cc1nc2ccc(-c3ccc(CN4CCC[C@@H]4CO)cc3)cc2n1C[C@@H]1CCCO1 | –
16 | 2.6 nM | 3 nM | 443 nM | 0.03 nM | 5.2 nM | – | – | – | – | Cc1cc(CS(=O)(=O)c2ccccc2)cc(OCc2ccc(CN3CC[C@H](O)C3)cc2)c1 | –
17 | 4.8 nM | 0.8 nM | < 1.7 nM | 0.6 nM | 19 nM | – | – | – | – | CC(C)c1cccc(OCc2ccc(CN3CCC[C@@H]3CO)cc2)c1 | –
18 | – | 7 nM | – | 4 nM | – | – | – | – | – | Cc1nc2ccc(-c3ccc(CN4CCC[C@@H]4CO)cc3)cc2n1CCC(C)C | –
19 | – | 8 nM | – | 4 nM | – | – | – | – | – | Cc1nc2ccc(-c3ccc(CN4CCC[C@@H]4CO)cc3)cc2n1CCC1CCC1 | –
20 | – | 439 nM | – | 519 nM | – | – | – | – | – | CS(=O)(=O)Cc1cccc(OCc2ccc(CN3CCC[C@@H]3CO)cc2)c1 | –
21 | – | 440 nM | – | 250 nM | – | – | – | – | – | Cc1nc2ccc(-c3ccc(CN4CCC[C@@H]4CO)cc3)cc2n1Cc1ccccc1 | –
22 | 1400 nM | 1700 nM | 39600 nM | 180 nM | – | – | > 10000 nM | > 10000 nM | Insoluble | Cc1cc(CS(=O)(=O)c2ccccc2)cc(OCc2ccc3[nH]c(N)nc3c2)c1 | Non-Toxic
23 | 48000 nM | 48000 nM | – | 27000 nM | – | – | – | – | – | Cc1cc(CS(=O)(=O)c2ccccc2)cc(OCc2ccc3[nH]cnc3c2)c1 | –
24 | 14.6 nM | 5.3 nM | 35100 nM | 3.5 nM | – | – | – | – | – | Cc1cc(CS(=O)(=O)c2ccccc2)cc(OCc2ccc(CNCCO)cc2)c1 | –

From ChEMBL document CHEMBL4007442, “Discovery of a Potent and Selective Sphingosine Kinase 1 Inhibitor through the Molecular Combination of Chemotype-Distinct Screening Hits” (J Med Chem, 2017)
